Active and inactive are the calls of the source. No cut-off for these calls is given here.

One data set concerns L02. As to the kind of experiment: Cytotoxicity against human L02 cells assessed as reduction in cell viability incubated for 120 hrs by CCK-8 assay. The format is cell-based. As to conditions: l02, 120 h.
Data set [1] is described as follows: AUC (0 to infinity) in ICR mouse at 25 mg/kg, ip by LC-tandem mass spectrometry analysis. The format is ADME, organism-based. As to conditions: in vivo. The arrangement: time infinity, route intraperitoneal, dose 25 mg/kg. A digest of the protocol: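 Female ICR mice (20-23 g, 6-7 weeks old, n = 3) received a single 25 mg/kg intraperitoneal dose formulated in 5% DMSO/15% Solutol HS15/80% D5W. Plasma was sampled at 0.5, 1, 2, 4, 6, 8 and 24 h and protein-precipitated with methanol. Compound was quantified by LC-MS/MS against a standard curve.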

The test system of another data set is LNCaP. As to the kind of experiment: Antiproliferation activity against human LNCAP assessed as cell growth inhibition incubated for 7 days by CCK-8 assay. As to conditions: time 7.0 day. The format is functional, cell-based. A digest of the protocol: (§1)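 Cells were sub-cultured at least twice and seeded for 24 h before dosing. Compounds came from 10 mM DMSO stocks, given as 10 points of 3-fold serial dilution starting at 10-20 μM. Incubation was about 7 days (Capan-1 13 days) at 37 °C, 5% CO2. Read-out was CCK-8 absorbance at 450 nm, as % growth versus DMSO wells (duplicate wells). IC50 was fitted by nonlinear regression; three independent experiments.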

A further data set relates to MDA-MB-231. As to the kind of experiment: Antiproliferation activity against human MDA-MB-231 assessed as cell growth inhibition incubated for 7 days by CCK-8 assay. The format is functional, cell-based. As to conditions: time 7.0 day. The gist of the method: as §1
In data set [2] the target is T1, Protein cereblon/Poly [ADP-ribose] polymerase 1 (Homo sapiens, UniProt P09874+Q96SW2). As to the kind of experiment: Protac activity at CRBN/PARP1 in human CAPAN-1 cells assessed as induction of PARP1 degradation at 100 nM incubated for 24 hrs by Western blot analysis relative to control. The format is cell-based. A digest of the protocol: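 Capan-1 cells were treated 24 h (1-1000 nM, or a wider dose range for DC50). Lysis was in RIPA buffer with protease inhibitors, and 20-30 μg protein was blotted. PARP1 was normalized to β-tubulin and to DMSO control, quantified by densitometry. DC50 came from two independent experiments.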
Target sequence in this assay (P09874 2-1014 limits assumed): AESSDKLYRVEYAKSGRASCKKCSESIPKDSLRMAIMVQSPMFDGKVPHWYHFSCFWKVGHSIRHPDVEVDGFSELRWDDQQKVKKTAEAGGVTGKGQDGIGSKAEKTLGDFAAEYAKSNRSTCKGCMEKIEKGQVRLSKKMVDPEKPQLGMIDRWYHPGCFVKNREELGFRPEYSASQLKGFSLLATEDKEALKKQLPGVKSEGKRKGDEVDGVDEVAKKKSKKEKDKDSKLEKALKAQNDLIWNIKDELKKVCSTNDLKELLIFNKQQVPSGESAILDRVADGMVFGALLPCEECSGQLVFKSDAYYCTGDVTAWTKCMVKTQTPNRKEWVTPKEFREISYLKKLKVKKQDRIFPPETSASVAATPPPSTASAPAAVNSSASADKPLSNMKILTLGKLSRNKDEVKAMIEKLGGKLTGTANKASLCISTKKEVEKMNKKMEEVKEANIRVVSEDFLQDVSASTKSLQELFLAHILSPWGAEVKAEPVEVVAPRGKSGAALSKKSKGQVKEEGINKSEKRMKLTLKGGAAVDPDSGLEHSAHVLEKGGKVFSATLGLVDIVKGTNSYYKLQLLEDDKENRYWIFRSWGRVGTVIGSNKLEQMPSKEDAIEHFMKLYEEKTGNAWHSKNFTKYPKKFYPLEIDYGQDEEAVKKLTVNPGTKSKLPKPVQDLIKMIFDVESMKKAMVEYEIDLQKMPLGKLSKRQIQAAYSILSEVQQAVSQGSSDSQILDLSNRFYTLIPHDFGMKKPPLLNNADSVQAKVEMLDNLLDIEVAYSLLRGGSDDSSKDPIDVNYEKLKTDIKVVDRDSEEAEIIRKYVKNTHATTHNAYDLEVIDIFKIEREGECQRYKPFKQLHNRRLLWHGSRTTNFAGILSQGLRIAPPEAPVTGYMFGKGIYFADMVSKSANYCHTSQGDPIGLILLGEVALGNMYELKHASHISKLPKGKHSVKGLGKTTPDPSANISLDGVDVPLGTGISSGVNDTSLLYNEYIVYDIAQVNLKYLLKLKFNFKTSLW
Target sequence in this assay (Q96SW2 whole entry partner): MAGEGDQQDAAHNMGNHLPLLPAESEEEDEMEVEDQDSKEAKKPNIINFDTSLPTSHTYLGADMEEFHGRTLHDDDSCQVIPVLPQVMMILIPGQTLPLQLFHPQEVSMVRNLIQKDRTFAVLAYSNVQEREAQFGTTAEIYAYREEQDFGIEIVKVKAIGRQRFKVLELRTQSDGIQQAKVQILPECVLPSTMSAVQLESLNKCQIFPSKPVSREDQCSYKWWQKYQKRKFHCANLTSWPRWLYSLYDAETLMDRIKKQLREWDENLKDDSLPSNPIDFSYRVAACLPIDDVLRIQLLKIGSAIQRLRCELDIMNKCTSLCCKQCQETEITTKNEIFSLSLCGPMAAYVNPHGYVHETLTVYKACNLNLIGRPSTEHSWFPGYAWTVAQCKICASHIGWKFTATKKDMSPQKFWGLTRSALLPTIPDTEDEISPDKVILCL

Data set [3] can be described thus: Acute toxicity in Balb/c mouse xenografted with CAPAN-1 cells assessed as mean weight loss at 25 mg/kg, ip qd administered for 5 days in presence of cisplatin measured on day 10 relative to control. Format: organism-based. As to conditions: in vivo, 120 h, time 5 day. The gist of the method:
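Male BALB/c nude mice carried Capan-1 xenografts (5×10^6 cells s.c.), randomized at ~150 mm³ (6 per group). Treatment was 25 or 50 mg/kg intraperitoneally or 100 mg/kg by oral gavage, once daily on days 0-4. Cisplatin 6 mg/kg in saline was given intraperitoneally on day 2, 45 min after the partner drug. Tumor volume and body weight were measured 2-3 times weekly.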

The next data set concerns NCM460. As to the kind of experiment: Cytotoxicity against human NCM460 cells assessed as reduction in cell viability incubated for 120 hrs by CCK-8 assay. Format: cell-based. The following applies: ncm460, 120 h.
Data set [4] deals with T1, Protein cereblon/Poly [ADP-ribose] polymerase 1. As to the kind of experiment: Protac activity at CRBN/PARP1 in human SW-620 cells assessed as induction of PARP1 degradation at 30 nM incubated for 24 hrs in presence of 0.1 to 1 uM CRBN ligand pomalidomide by Western blot analysis. Format: cell-based.
Target sequence in this assay (P09874 2-1014 limits assumed): as the sequence (P09874 2-1014 limits assumed) above
Target sequence in this assay (Q96SW2 whole entry partner): as the sequence (Q96SW2 whole entry partner) above
For data set [5] the target is unchanged. As to the kind of experiment: Protac activity at CRBN/PARP1 in human MDA-MB-436 cells assessed as induction of PARP1 degradation at 1 to 1000 nM incubated for 24 hrs by Western blot analysis. The format is cell-based. As to conditions: dose nM 1-1000, time 24.0 hrs. A digest of the protocol:
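PARP1 immunoblot of MDA-MB-436 lysates after 24 h exposure at 1, 10, 100 and 1000 nM; RIPA lysis, 20-30 µg protein per lane, β-tubulin as loading control, band density normalized to DMSO control.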
Target sequence in this assay (P09874 2-1014 limits assumed): as the sequence (P09874 2-1014 limits assumed) above
Target sequence in this assay (Q96SW2 whole entry partner): as the sequence (Q96SW2 whole entry partner) above

The target is the same in data set [6]. As to the kind of experiment: Protac activity at CRBN/PARP1 in human MDA-MB-436 cells assessed as induction of PARP1 degradation at 30 nM incubated for 24 hrs in presence of proteasome inhibitor MG132 by Western blot analysis.
Target sequence in this assay (P09874 2-1014 limits assumed): as the sequence (P09874 2-1014 limits assumed) above
Target sequence in this assay (Q96SW2 whole entry partner): as the sequence (Q96SW2 whole entry partner) above
A further data set relates to MDA-MB-436. As to the kind of experiment: Induction of DNA damage in human MDA-MB-436 cells assessed as increase in gammaH2AX foci formation incubated for 24 hrs by Western blot analysis. Format: functional, cell-based. The following applies: dose microM 0.1-10, time 24.0 hrs. The gist of the method:
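MDA-MB-436 (BRCA1-/-) or Capan-1 (BRCA2-/-) cells were treated 24 h at the indicated concentrations. Lysis was in RIPA buffer with protease inhibitors, and 20-30 μg protein was run on SDS-PAGE. Blots were probed for γH2AX, with β-tubulin as the loading control, and detected by ECL.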

The target in data set [7] is T1, Protein cereblon/Poly [ADP-ribose] polymerase 1. As to the kind of experiment: Protac activity at CRBN/PARP1 in human 22Rv1 cells assessed as induction of PARP1 degradation at 30 nM incubated for 1 to 24 hrs by Western blot analysis. Format: cell-based. As to conditions: time hrs 1-24.
Target sequence in this assay (P09874 2-1014 limits assumed): as the sequence (P09874 2-1014 limits assumed) above
Target sequence in this assay (Q96SW2 whole entry partner): as the sequence (Q96SW2 whole entry partner) above
The target is the same in data set [8]. As to the kind of experiment: Protac activity at CRBN/PARP1 in human SW-620 cells assessed as induction of PARP1 degradation incubated for 24 hrs by Western blot analysis. Format: cell-based. A digest of the protocol: (§2)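 Concentration-response over a wide range, 24 h exposure; PARP1 quantified by western blot and normalized to β-tubulin density; DC50 derived from two biologically independent experiments.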
Target sequence in this assay (P09874 whole entry): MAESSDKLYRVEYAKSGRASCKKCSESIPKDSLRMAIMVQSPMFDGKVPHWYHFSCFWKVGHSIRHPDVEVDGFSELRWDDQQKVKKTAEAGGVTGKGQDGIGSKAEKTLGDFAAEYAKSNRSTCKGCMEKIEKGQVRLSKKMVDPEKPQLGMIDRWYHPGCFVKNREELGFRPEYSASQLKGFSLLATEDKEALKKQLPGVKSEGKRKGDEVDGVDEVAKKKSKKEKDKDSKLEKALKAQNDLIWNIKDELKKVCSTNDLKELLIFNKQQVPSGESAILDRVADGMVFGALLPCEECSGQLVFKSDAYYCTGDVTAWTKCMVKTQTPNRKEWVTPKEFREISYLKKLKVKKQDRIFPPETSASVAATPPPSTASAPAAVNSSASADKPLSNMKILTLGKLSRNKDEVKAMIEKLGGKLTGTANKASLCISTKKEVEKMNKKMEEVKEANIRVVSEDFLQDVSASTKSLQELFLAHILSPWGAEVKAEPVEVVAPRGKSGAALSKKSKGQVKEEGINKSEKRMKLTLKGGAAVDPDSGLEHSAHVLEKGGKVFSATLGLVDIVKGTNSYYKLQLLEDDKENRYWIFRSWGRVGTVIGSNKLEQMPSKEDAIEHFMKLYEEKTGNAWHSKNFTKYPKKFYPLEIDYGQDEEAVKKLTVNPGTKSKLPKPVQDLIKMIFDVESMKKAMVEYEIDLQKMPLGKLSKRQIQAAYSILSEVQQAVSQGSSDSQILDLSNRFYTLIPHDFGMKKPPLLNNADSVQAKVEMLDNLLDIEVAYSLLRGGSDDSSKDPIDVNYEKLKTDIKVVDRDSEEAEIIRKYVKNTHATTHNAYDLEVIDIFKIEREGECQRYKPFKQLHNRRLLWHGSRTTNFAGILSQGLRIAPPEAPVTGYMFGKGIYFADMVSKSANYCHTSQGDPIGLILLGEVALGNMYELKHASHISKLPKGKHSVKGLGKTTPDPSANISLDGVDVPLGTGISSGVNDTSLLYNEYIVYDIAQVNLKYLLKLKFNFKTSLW
Target sequence in this assay (Q96SW2 whole entry): as the sequence (Q96SW2 whole entry partner) above

The next data set relates to Mus musculus. As to the kind of experiment: Induction of PARP1 degradation in SW-620 cells xenografted Balb/c mouse at 25 mg/kg, ip at 1 to 24 hrs by Western blotting analysis. Format: functional, organism-based. The following applies: time hrs 1-24. A digest of the protocol: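 Male BALB/c nude mice carried subcutaneous SW620 xenografts (6×10^6 cells); at 200-300 mm³ they were randomized. A single 25 mg/kg intraperitoneal dose was given. Tumors were harvested at 1, 3, 6 and 24 h, and vehicle controls at 3 h. Tumors were frozen, ground in liquid nitrogen, and PARP1 was analysed by western blot against β-tubulin.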

The target of data set [9] is T1, Protein cereblon/Poly [ADP-ribose] polymerase 1. As to the kind of experiment: Protac activity at CRBN/PARP1 in human SW-620 cells assessed as induction of PARP1 degradation at 30 nM incubated for 24 hrs in presence of proteasome inhibitor MG132 by Western blot analysis. Format: cell-based.
Target sequence in this assay (P09874 2-1014 limits assumed): as the sequence (P09874 2-1014 limits assumed) above
Target sequence in this assay (Q96SW2 whole entry partner): as the sequence (Q96SW2 whole entry partner) above
For data set [10] the target is unchanged. As to the kind of experiment: Protac activity at CRBN/PARP1 in human MDA-MB-436 cells assessed as induction of PARP1 degradation incubated for 24 hrs by Western blot analysis. The format is cell-based. A digest of the protocol: as §2
Target sequence in this assay (P09874 whole entry): as the sequence (P09874 whole entry) above
Target sequence in this assay (Q96SW2 whole entry): as the sequence (Q96SW2 whole entry partner) above
The subject of another data set is HEK293. As to the kind of experiment: Cytotoxicity against human HEK293 cells assessed as cell viability incubated for 120 hrs by CCK-8 assay. The following applies: hek293, 120 h. Format: cell-based.
Data set [11] in a line: Acute toxicity in Balb/c mouse xenografted with SW-620 cells assessed as mean weight loss at 10 mg/kg, ip qd administered for 5 days in presence of TMZ measured on day 9 relative to control. The format is organism-based. As to conditions: in vivo, 216 h, time 9 day. A digest of the protocol:
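Male BALB/c nude mice carried SW620 xenografts (6×10^6 cells s.c.), randomized at ~150 mm³ (6 per group). TMZ 50 mg/kg was given orally once daily on days 0-4, 45 min after the partner drug. Partners were 5 or 10 mg/kg intraperitoneally or 10 mg/kg by oral gavage, daily for 5 days. Vehicle was 5% DMSO/20% PEG400/10% Cremophor EL/65% saline. Tumor volume and body weight were recorded 2-3 times weekly.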

Regarding `O=C(CCCCCCCCCCC(=O)N1CCN(C(=O)c2cc(Cc3n[nH]c(=O)c4ccccc34)ccc2F)CC1)NCCNc1cccc2c1C(=O)N(C1CCC(=O)NC1=O)C2=O` (stereo not drawn), the Activity result in the data set with L02 was “Non-Toxic”; in data set [2] it was 100%; in [3], 9%; with NCM460, “Non-Toxic”; in the data set with MDA-MB-436 it was “Dose-dependent effect”; in the data set on HEK293 it was “Non-Toxic”. For the same compound, in data set [11], the Activity worked out at 15%. Besides, in [1], the AUC(0-inf) was found to be 5360 ng·h/mL. The outcome (in the data set on LNCaP; in the data set with MDA-MB-231; in data set [5]; in [7]; in the data set with Mus musculus) was Active. Moreover, the result in [4], in [6] and in [9] was inactive. The DC50 was 0.509 nM in data set [8] and 1.26 nM in data set [10].
